The test system of data set [1] is HaCaT. Nature of the data set: Growth inhibition of human HaCaT cells assessed as LDH release at 100 uM incubated for 24 hrs by MTT assay. In kind it is toxicity, cell-based. The essentials:
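HaCaT keratinocytes in DMEM with 10% fetal calf serum, seeded at 1x10⁵ cells/mL and grown 24 h. After a PBS wash, cells were exposed 24 h to compound at final 100 μM (from 10 mM DMSO stock, diluted in medium). Medium was then assayed for LDH release at 490/680 nm. Normalised to untreated cells and to lysis buffer (maximum release) as % cytotoxicity. Triplicate wells, three independent experiments.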
Background: LDH in the medium is a marker of cell lysis.

For data set [2], the system named is HaCaT. Kind of data set: Growth inhibition of human HaCaT cells assessed as reduction in cell viability at above 10 uM incubated for 24 hrs by MTT assay. For orientation: Tetrazolium assays rely on reduction of a dye to a coloured formazan, in cell work by metabolically active cells.
Data set [3] concerns Trypanosoma brucei brucei. Kind of data set: Antitrypanosomal activity against Trypanosoma brucei brucei MIT measured after 6 hrs by Alamar blue cell viability assay. In kind it is functional, organism-based. In outline:
(§1)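 Bloodstream-form T. b. brucei MITat1.1 kept in log phase in antibiotic-free HMI-9 with 10% heat-inactivated FBS, 37 °C, 5% CO2. Seeded at 2 × 10⁵ cells/mL with 5 μM–100 pM compound or DMSO alone. Alamar Blue added at 6 h, total incubation 24 h. Absorbance read at 540 and 595 nm. Triplicate. EC50 by four-parameter variable-slope nonlinear regression.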
For orientation: Resazurin is reduced to fluorescent resorufin, in cell work by metabolically active cells.

For data set [4], the system named is Trypanosoma brucei brucei. Nature of the data set: Antitrypanosomal activity against Trypanosoma brucei brucei assessed as reduction in survival. It is filed as functional, organism-based. In outline: as §1
The nature of data set [5]: Growth inhibition of human HaCaT cells incubated for 24 hrs by MTT assay. It is filed as toxicity, cell-based. The essentials: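 HaCaT cells (mycoplasma-tested) in DMEM with 10% fetal calf serum, seeded at 1x10⁵ cells/mL for 24 h, washed with PBS and then exposed to compound for 24 h. Controls were 0.1% v/v Triton X-100 and untreated cells. MTT (0.5 mg/mL) added for 3 h, formazan dissolved in DMSO and read at 590 nm. GI50 from log(inhibitor) vs normalised response. Triplicate wells, repeated on three separate days.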

The text below walks through data of ChEMBL document CHEMBL5223070, “Synthesis and optimisation of P3 substituted vinyl sulfone-based inhibitors as anti-trypanosomal agents” (Bioorg Med Chem, 2020).

The EC50 is the concentration giving half of the maximal effect. Higher therefore signals lower potency in that assay. Broadly, the IC50 is the midpoint of a concentration-inhibition curve. Regarding `O=C(Nc1ccccc1)N[C@@H](Cc1ccccc1)C(=O)N[C@H](/C=C/S(=O)(=O)c1ccccc1)CCCCNS(=O)(=O)c1cccc2ccccc12`, the entries for the “growth inhibition (GI)” value with HaCaT [1] and in the data set with HaCaT [2] were “Not Determined(Insoluble)” and “Toxic”, respectively. In data set [3], the response was half-maximal at 150 nM (EC50). Besides, the IC50 in data set [4] amounted to 144 nM.

As to `O=C(N[C@H](/C=C/S(=O)(=O)c1ccccc1)CCCCNS(=O)(=O)c1cccc2ccccc12)[C@H](Cc1ccccc1)NC(=O)N1CCOCC1`, it took 900 nM to reach a half-maximal effect in data set [3] (EC50).

Take `O=C1N[C@@H](CCCCNS(=O)(=O)c2cccc3ccccc23)[C@@H](CS(=O)(=O)c2ccccc2)N[C@H]1Cc1ccccc1`: the EC50 in data set [3] was above 5000 nM.

With `O=C(N[C@@H](Cc1ccccc1)C(=O)N[C@H](/C=C/S(=O)(=O)c1ccccc1)CCCCNS(=O)(=O)c1cccc2ccccc12)c1ccc(C(F)(F)F)cc1`, the “growth inhibition (GI)” value in the data set on HaCaT [1] is given as “Not Determined(Insoluble)”; in the data set on HaCaT [2] it was “Toxic”. This compound came in with an EC50 in data set [3] of 240 nM. The IC50 in data set [4] was 242 nM.

Turning to `CCCCNC(=O)N[C@@H](Cc1ccccc1)C(=O)N[C@H](/C=C/S(=O)(=O)c1ccccc1)CCCCNS(=O)(=O)c1cccc2ccccc12`, a half-maximal effect in data set [3] (EC50) was put at 640 nM.

`N[C@@H](Cc1ccccc1)C(=O)N[C@H](/C=C/S(=O)(=O)c1ccccc1)CCCCNS(=O)(=O)c1cccc2ccccc12`: it took 3430 nM to reach a half-maximal effect in data set [3] (EC50). Compared with the last compound, the EC50 is about 5.4-fold higher.

`CCCCCCc1cn([C@@H](Cc2ccccc2)C(=O)N[C@H](/C=C/S(=O)(=O)c2ccccc2)CCCCNS(=O)(=O)c2cccc3ccccc23)nn1` gave an EC50 in data set [3] of 1050 nM.

In the case of `O=C(N[C@H](/C=C/S(=O)(=O)c1ccccc1)CCCCNS(=O)(=O)c1cccc2ccccc12)[C@H](Cc1ccccc1)NC(=S)Nc1ccc(C(F)(F)F)cc1`, the figures for the “growth inhibition (GI)” value in the data set with HaCaT [1] and in the data set on HaCaT [2] were “Not Determined(Insoluble)” and “Toxic”, respectively. Moreover, a half-maximal response in data set [3] (EC50) required 220 nM. Further, in data set [4], the IC50 worked out at 220 nM.

As for `[N-]=[N+]=N[C@@H](Cc1ccccc1)C(=O)N[C@H](/C=C/S(=O)(=O)c1ccccc1)CCCCNS(=O)(=O)c1cccc2ccccc12`, the EC50 in data set [3] is above 5000 nM.

Consider `O=C(N[C@H](/C=C/S(=O)(=O)c1ccccc1)CCCCNS(=O)(=O)c1cccc2ccccc12)[C@H](Cc1ccccc1)NC(=S)Nc1ccccc1`, for which the EC50 in data set [3] stood at 480 nM.

Turning to `CC(C)(C)NC(=O)N[C@@H](Cc1ccccc1)C(=O)N[C@H](/C=C/S(=O)(=O)c1ccccc1)CCCCNS(=O)(=O)c1cccc2ccccc12`, the EC50 in data set [3] was above 5000 nM.

In turn, `Cc1ccc(S(=O)(=O)N[C@@H](Cc2ccccc2)C(=O)N[C@H](/C=C/S(=O)(=O)c2ccccc2)CCCCNS(=O)(=O)c2cccc3ccccc23)cc1` had an EC50 in data set [3] of 990 nM.

`O=C(N[C@@H](Cc1ccccc1)C(=O)N[C@H](/C=C/S(=O)(=O)c1ccccc1)CCCCNS(=O)(=O)c1cccc2ccccc12)OCc1ccccc1` showed an EC50 in data set [3] of 740 nM. This EC50 and that of the compound before are within 1.5-fold of each other.

In data set [3], `O=C(Cc1ccc2c(c1)OCO2)N[C@@H](Cc1ccccc1)C(=O)N[C@H](/C=C/S(=O)(=O)c1ccccc1)CCCCNS(=O)(=O)c1cccc2ccccc12` gave an EC50 of 800 nM.

For `O=C(N[C@H](/C=C/S(=O)(=O)c1ccccc1)CCCCNS(=O)(=O)c1cccc2ccccc12)[C@H](Cc1ccccc1)n1cc(-c2ccccc2)nn1`, in data set [3], the EC50 came to 1120 nM.

Turning to `O=C(N[C@@H](Cc1ccccc1)C(=O)N[C@H](/C=C/S(=O)(=O)c1ccccc1)CCCCNS(=O)(=O)c1cccc2ccccc12)c1ccncc1`, the EC50 in data set [3] stood at 710 nM. Against the preceding compound, the EC50 is about 1.6-fold lower.

As to `COc1cc(Br)c(S(=O)(=O)NCCCC[C@@H](/C=C/S(=O)(=O)c2ccccc2)NC(=O)[C@H](Cc2ccccc2)NC(=S)Nc2ccc(C(F)(F)F)cc2)cc1OC`, the results for the “growth inhibition (GI)” value in the data set on HaCaT [1] and in the data set on HaCaT [2] were “Not Determined(Insoluble)” and “Toxic”, respectively. In addition, the EC50 in data set [3] was found to be 390 nM. In addition, in data set [4], the IC50 stood at 410 nM.

In general, GI50 refers to the concentration giving 50% growth inhibition. Read a low GI50 as greater sensitivity of the cells. For the compound `CN1CCN(C(=O)N[C@@H](Cc2ccccc2)C(=O)N[C@H](/C=C/S(=O)(=O)c2ccccc2)CCCCNS(=O)(=O)c2cccc3ccccc23)CC1`, the “growth inhibition (GI)” value in the data set on HaCaT [1] is on record as “Not Determined(Insoluble)”; in the data set on HaCaT [2], “Toxic”. Also, the midpoint of the response in data set [3], the EC50, lay at 1190 nM. The compound also had a GI50 at 24 h in data set [5] of 28700 nM. Further, in data set [4], the IC50 stood at 1180 nM.
